Laboratory results taken from PMC8233206 (The Journal of Biological Chemistry, 2021).
Like-named read-outs stand apart in the source and are kept apart here. One block for each compound: values may come before it.

Experiments:
Panc03.27 cells = test: Seahorse XF glycolysis stress assay, glucose-induced ECAR; format: cell-based, human
Outline: (§1)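 Seeded 48 h before in growth medium (1.5 × 10⁴ Panc03.27, MDA-MB-231, HPNE; 1.2 × 10⁴ Mia Paca-2; 2.0 × 10⁴ QGP1). MCT1/2 inhibitor 0.5 μM or DMSO added 4 h pre-assay. Medium: DMEM without NaHCO₃, 2 mM glutamine, 5 mM glucose, pH 7.4. Injected in order: 2 mM sodium pyruvate, 10 mM glucose, 2 μM oligomycin, 50 mM 2-DG. Glucose-induced/baseline ECAR ratio, normalized to Hoechst cell counts and 0 mM pyruvate; three experiments.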

Mia Paca-2 cells = test: as above; format: cell-based, human
Outline: as §1

QGP1 cells = test: as above; format: cell-based, human
Outline: as §1

MDA-MB-231 cells = test: as above; format: cell-based, human
Outline: as §1

HPNE cells = test: as above; format: cell-based, human
Outline: as §1

[1] = mice; injection of 80 mM hyperpolarized solution; cited from earlier work
[2] = humans; 230 mM at 5 ml/s injection rate; cited from earlier work
bovine heart LDH = bovine heart LDH (Bos taurus, UniProt Q5E9B1); test: LDH coupled-enzyme kinetic assay; format: biochemical
[3] = biological target: purified human recombinant LDHA (Homo sapiens, UniProt P00338); test: LDH coupled-enzyme kinetic assay; format: biochemical
human recombinant LDHB = human recombinant LDHB (Homo sapiens, UniProt P07195); test: LDH coupled-enzyme kinetic assay; format: biochemical
[4] = tested on: LDH in extracts from Panc03.27 cells; test: LDH enzyme kinetics in cell extracts; format: biochemical, human; conditions: Panc03.27 cell extract
Outline: (§2)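 Cells washed in ice-cold PBS, lysed in ice-cold LDH assay lysis buffer, protein measured by Coomassie. Extract mixed with Tris/NaCl/NADH buffer and Tris/NaCl/pyruvate (0–30 mM). Plate shaken 30 s, then A340 read five times at 30-s intervals; initial velocities from NADH oxidation. Enzyme-free and pyruvate-free controls run. Vmax, Vpeak, apparent Km and Ki from biphasic curve fits. Triplicate, three independent experiments; mean ± SE.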

[5] = tested on: LDH in extracts from Mia Paca-2 cells; test: LDH enzyme kinetics in cell extracts; format: biochemical, human; conditions: Mia Paca-2 cell extract
Outline: as §2

[6] = tested on: LDH in extracts from QGP1 cells; test: LDH enzyme kinetics in cell extracts; format: biochemical, human; conditions: QGP1 cell extract
Outline: as §2

[7] = tested on: LDH in extracts from MDA-MB-231 cells; test: LDH enzyme kinetics in cell extracts; format: biochemical, human; conditions: MDA-MB-231 cell extract
Outline: as §2

[8] = tested on: LDH in extracts from HPNE cells; test: LDH enzyme kinetics in cell extracts; format: biochemical, human; conditions: HPNE cell extract
Outline: as §2

[9] = 0.5 μM AZD3965 pretreatment 4 h, 5 mM glucose, vs DMSO control
[10] = LDH bovine heart, pyruvate 0–30 mM
[11] = read-out: Ki (apparent, substrate inhibition)
[12] = 2 mM sodium pyruvate, medium with 5 mM glucose, DMSO control

human recombinant LDHB, sequence (P07195 whole entry): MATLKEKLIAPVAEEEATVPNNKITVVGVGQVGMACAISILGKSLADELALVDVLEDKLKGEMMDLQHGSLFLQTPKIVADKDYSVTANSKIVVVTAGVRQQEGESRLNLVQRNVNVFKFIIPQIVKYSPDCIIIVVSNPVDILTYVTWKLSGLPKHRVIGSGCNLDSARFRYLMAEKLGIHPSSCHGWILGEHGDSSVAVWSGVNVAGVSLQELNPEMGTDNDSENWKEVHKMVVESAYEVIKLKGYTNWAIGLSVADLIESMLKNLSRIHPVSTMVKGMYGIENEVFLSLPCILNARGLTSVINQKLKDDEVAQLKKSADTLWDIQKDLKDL
bovine heart LDH, sequence (Q5E9B1 2-334): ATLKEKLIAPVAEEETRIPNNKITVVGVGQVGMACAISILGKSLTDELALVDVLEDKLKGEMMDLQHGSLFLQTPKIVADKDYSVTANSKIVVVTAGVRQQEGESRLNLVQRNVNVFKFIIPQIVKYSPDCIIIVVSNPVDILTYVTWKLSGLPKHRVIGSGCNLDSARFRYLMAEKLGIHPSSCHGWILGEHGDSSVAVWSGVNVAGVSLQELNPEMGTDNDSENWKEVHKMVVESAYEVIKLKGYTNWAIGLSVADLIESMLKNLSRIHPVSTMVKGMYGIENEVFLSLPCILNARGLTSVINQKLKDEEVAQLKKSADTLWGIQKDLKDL

Structure (SMILES): Cc1[nH]nc(C(F)(F)F)c1Cc1sc2c(c1C(=O)N1C[C@](C)(O)CO1)c(=O)n(C)c(=O)n2C(C)C [AZD3965, reference compound]
- Effect on 2 mM pyruvate-induced inhibition of glucose-stimulated ECAR (Panc03.27 cells; [9]): blocked
- Effect on 2 mM pyruvate-induced inhibition of glucose-stimulated ECAR (Mia Paca-2 cells; [9]): blocked
- Effect on 2 mM pyruvate-induced inhibition of glucose-stimulated ECAR (QGP1 cells; [9]): blocked
- Effect on 2 mM pyruvate-induced inhibition of glucose-stimulated ECAR (MDA-MB-231 cells; [9]): no significant effects
- Effect on 2 mM pyruvate-induced inhibition of glucose-stimulated ECAR (HPNE cells; [9]): blocked

Structure (SMILES): CC(=O)[13C](=O)O [[1-^13C]pyruvate]
- Blood pyruvate concentration [1]: ~8 mM
- Blood pyruvate concentration [2]: ≥ 2 mM

- Ki (bovine heart LDH): 1.75 ± 0.11 mM
- Vmaz (maximal initial velocity from activation curve fit) (bovine heart LDH; [10]): 3.23 ± 0.10 ΔAbs/s∗10^−3/μg protein
- Vpeak (peak initial velocity of the biphasic curve fit) (bovine heart LDH; [10]): 2.08 ΔAbs/s∗10^−3/μg protein
- Ki [3]: 5.33 ± 0.49 mM
- Vmaz (maximal initial velocity from activation curve fit) ([3]; rLDHA, pyruvate 0–30 mM): 1.00 ± 0.04 ΔAbs/s∗10^−3/μg protein
- Vpeak (peak initial velocity of the biphasic curve fit) ([3]; rLDHA, pyruvate 0–30 mM): 0.75 ΔAbs/s∗10^−3/μg protein
- Ki (human recombinant LDHB): 2.88 ± 0.4 mM
- Vmaz (maximal initial velocity from activation curve fit) (human recombinant LDHB; rLDHB, pyruvate 0–30 mM): 1.00 ± 0.05 ΔAbs/s∗10^−3/μg protein
- Vpeak (peak initial velocity of the biphasic curve fit) (human recombinant LDHB; rLDHB, pyruvate 0–30 mM): 0.75 ΔAbs/s∗10^−3/μg protein
Structure (SMILES): CC(=O)C(=O)O [pyruvate]
- Vmaz (maximal initial velocity from activation curve fit) [4]: 2.00 ± 0.07 ΔAbs/s∗10^−3/μg protein
- Vpeak (peak initial velocity of the biphasic curve fit) [4]: 1.56 ΔAbs/s∗10^−3/μg protein
- Ki [4, 11]: 2.33 ± 0.21 mM
- Km ([4]; read-out: Km (apparent)): 50 µM
- Vmaz (maximal initial velocity from activation curve fit) [5]: 0.88 ± 0.03 ΔAbs/s∗10^−3/μg protein
- Vpeak (peak initial velocity of the biphasic curve fit) [5]: 0.66 ΔAbs/s∗10^−3/μg protein
- Ki [5, 11]: 4.26 ± 0.32 mM
- Km ([5]; read-out: Km (apparent)): 110 ± 10 µM
- Vmaz (maximal initial velocity from activation curve fit) [6]: 1.85 ± 0.05 ΔAbs/s∗10^−3/μg protein
- Vpeak (peak initial velocity of the biphasic curve fit) [6]: 1.42 ΔAbs/s∗10^−3/μg protein
- Ki [6, 11]: 3.42 ± 0.25 mM
- Km ([6]; read-out: Km (apparent)): 80 ± 10 µM
- Vmaz (maximal initial velocity from activation curve fit) [7]: 2.98 ± 0.17 ΔAbs/s∗10^−3/μg protein
- Vpeak (peak initial velocity of the biphasic curve fit) [7]: 2.20 ΔAbs/s∗10^−3/μg protein
- Ki [7, 11]: 3.39 ± 0.5 mM
- Km ([7]; read-out: Km (apparent)): 100 ± 20 µM
- Vmaz (maximal initial velocity from activation curve fit) [8]: 2.71 ± 0.08 ΔAbs/s∗10^−3/μg protein
- Vpeak (peak initial velocity of the biphasic curve fit) [8]: 1.98 ΔAbs/s∗10^−3/μg protein
- Ki [8, 11]: 2.67 ± 0.2 mM
- Km ([8]; read-out: Km (apparent)): 90 ± 10 µM
- Decrease of glucose-stimulated ECAR (Panc03.27 cells; [12]): > 30%
- Decrease of glucose-stimulated ECAR (Mia Paca-2 cells; [12]): > 30%
- Decrease of glucose-stimulated ECAR (QGP1 cells; [12]): > 30%
- Decrease of glucose-stimulated ECAR (MDA-MB-231 cells; [12]): > 30%
- Decrease of glucose-stimulated ECAR (HPNE cells; [12]): less than 10%
